This is one part of a sample in which hits are shown more often than they occur.
Xi reactivation = activators of X-chromosome reactivation in mouse fibroblasts; XiGFP mouse fibroblasts, % GFP-positive cells imaging, 3 d; cells co-treated with 5-aza-dC sensitizer; scaled so ellipticine positive control = 100%; activation, % at 7.58 µM; 360,000 compounds, 0.055% hits; AID 743238;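 active = mean normalized replicate activation at least 10% and every replicate at or above 10%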
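System: XiGFP fibroblasts, SV40-immortalized. Medium: DMEM plus 5-aza-dC sensitizer. Doses: single point. Timing: 3 d treatment, 15 min room-temperature fixation. Control set: ellipticine 6 µM.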
Myeloid diff 2 = promotes myeloid progenitor differentiation; calls only at 10 µM; 360,000 compounds, 1% hits; ER-HoxA9 myeloid progenitors, lysozyme-GFP differentiation, flow cytometry;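 active = normalized GFP-positive differentiation at or above the plate's own cutoff, the solvent-only control mean plus 3 SD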;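 note: cells exposed to compound for four days before flow analysis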
ABCB6 inh MLPCN = inhibitors of human ABC transporter ABCB6; K562-ABCB6 porphyrin accumulation, flow cytometry, 1 h; hits give low values; Q9NP58; fluorescence ratio to DMSO, % at 10 µM; 360,000 compounds, 0.19% hits; AID 602162;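 active = fluorescence ratio to DMSO below 75%, the collection mean minus 3 SD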;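 note: signal is porphyrin accumulated inside mitochondria; lower ratio means ABCB6 inhibition with less porphyrin fluorescence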
Target sequence (Q9NP58 whole entry, looked up): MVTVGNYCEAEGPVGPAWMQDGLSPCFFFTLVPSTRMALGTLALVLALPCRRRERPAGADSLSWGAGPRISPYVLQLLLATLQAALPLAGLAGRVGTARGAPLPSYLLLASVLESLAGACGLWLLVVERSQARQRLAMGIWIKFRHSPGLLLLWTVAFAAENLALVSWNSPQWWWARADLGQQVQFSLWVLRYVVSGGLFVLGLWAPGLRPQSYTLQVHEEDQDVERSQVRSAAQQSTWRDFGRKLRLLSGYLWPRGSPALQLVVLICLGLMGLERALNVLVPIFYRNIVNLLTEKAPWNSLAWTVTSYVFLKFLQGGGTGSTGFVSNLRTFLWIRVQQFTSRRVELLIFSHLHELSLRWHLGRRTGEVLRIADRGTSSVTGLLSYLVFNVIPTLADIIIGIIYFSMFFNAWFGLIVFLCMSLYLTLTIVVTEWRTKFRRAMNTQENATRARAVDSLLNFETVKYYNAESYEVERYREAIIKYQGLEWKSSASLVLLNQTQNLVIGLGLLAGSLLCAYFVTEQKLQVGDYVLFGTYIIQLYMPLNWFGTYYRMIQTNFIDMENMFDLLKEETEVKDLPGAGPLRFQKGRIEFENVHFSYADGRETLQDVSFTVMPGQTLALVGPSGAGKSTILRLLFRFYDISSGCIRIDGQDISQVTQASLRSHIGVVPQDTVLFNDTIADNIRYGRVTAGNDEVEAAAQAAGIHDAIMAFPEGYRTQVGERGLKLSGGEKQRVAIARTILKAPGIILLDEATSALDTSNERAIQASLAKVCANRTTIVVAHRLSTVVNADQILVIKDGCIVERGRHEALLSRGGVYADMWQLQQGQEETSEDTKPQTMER
ABCB6 blocker 1 = blocks the human ABCB6 transporter | shares compounds with ABCB6 inh MLPCN | K562-ABCB6 porphyrin accumulation, flow cytometry, 1 h; hits give low values | ratio response (% of DMSO), % at 10 µM | 700 tested, under 10 active;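 active = repeat-averaged ratio response below 75% of DMSO, the collection mean minus 3 SD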;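 note: median porphyrin fluorescence at 575 nm with 488 nm excitation from mitochondria; lower ratio means less porphyrin signal so ABCB6 inhibition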
Hits are given with their value; i = inactive; ? = inconclusive; nt = no result shown.

SMILES	Xi reactivation	Myeloid diff 2	ABCB6 inh MLPCN	ABCB6 blocker 1
CC(C)(C)[S@@](=O)N1Cc2cc(C(=O)NCc3ccccc3F)nc(-c3cccc(-c4cncnc4)c3)c2[C@H]1CCO	i	nt	nt	nt
Nc1nc(N)c2cc([N+](=O)[O-])ccc2n1	i	i	i	nt
COc1cc(NC(=O)N[C@@H](CCSC)C(=O)O)cc(OC)c1	i	i	i	nt
CC(=O)Nc1c(C)ccc(CNC(=O)COc2cc(C)ccc2C)c1C	i	i	72	i
CC(C)N1CCc2c(sc(NC(=O)c3ccc(C(=O)c4ccccc4)cc3)c2C(N)=O)C1	i	i	i	nt
CO[C@H]1CN(C)C(=O)c2ccc(NC(=O)C3CCC3)cc2OC[C@H](C)N(C(=O)CN(C)C)C[C@@H]1C	i	nt	nt	nt
CC1(C(=O)NS(=O)(=O)c2ccc(C#N)cc2)CCN1C(=O)C1(c2ccc(Cl)cc2)CC1 (stereo not given)	i	i	i	i
CCCNC(=O)C[C@H]1CC[C@H]2[C@@H](COc3ccc(NC(=O)c4cccc(OC)c4)cc3C(=O)N2C)O1	i	nt	nt	nt
O=C(CSc1n[nH]c(-c2ccco2)n1)Nc1ccc(Br)cc1	i	i	i	nt
N#CCCN/N=C(\Cc1nc2ccccc2[nH]1)c1ccccc1	nt	i	61	i
COc1cc(C(C[N+](=O)[O-])c2c(C)[nH]c3ccccc23)cc(OC)c1OC (stereo not given)	nt	i	74.0	i
O=C(c1cccs1)N1CCC(c2nc3c(nnn3Cc3c(Cl)cccc3Cl)c(=O)[nH]2)CC1	i	i	i	i
CC1CCN(S(=O)(=O)c2ccc(NC(=O)CN3CCN(C)CC3)cc2)CC1	nt	i	i	nt
CN(C)C(=O)c1cn(-c2ccccc2)nc1-c1cc2ccccc2o1	i	i	35.0	i
Cc1ccc(NC(=O)Nc2ccon2)cc1	i	?	10	i
O=C(c1ccc(CSc2nc3ccncc3[nH]2)cc1)N1CCCCC1	i	i	i	nt
O=C(CCCC1=NS(=O)(=O)c2ccccc2N1)Nc1ccccc1	i	i	i	nt
COc1cccc(NC(=O)c2sc3nc4n(c(=O)c3c2C)CCC4)c1	i	?	24	i
C[C@H](CO)N1C[C@H](C)[C@H](CN(C)Cc2ccc(O)cc2)OCc2cn(nn2)CCCC1=O	i	nt	nt	nt
Nc1ccc(-c2nc3ccc(N)cc3[nH]2)cc1	i	i	i	nt
O=C(COC(=O)CCCC1=NS(=O)(=O)c2ccccc2N1)Nc1ccc(Br)cc1	i	?	i	i
CC1(C(=O)NS(=O)(=O)c2ccc3c(c2)CCO3)CCN1C(=O)C1(c2ccc(Cl)cc2)CCC1 (stereo not given)	i	i	i	i
Fc1ccc(CNc2ncnc3cc(Cl)ccc23)cc1	i	i	9.0	i
c1ccc(Cn2ncc3c(N4CCCCC4)ncnc32)cc1	nt	i	i	nt
Cc1ccc(C)c(Cc2c(C)nc3c(C(=O)N4CCOCC4)cnn3c2C)c1	nt	i	i	i
SMILES	Xi reactivation	Myeloid diff 2	ABCB6 inh MLPCN	ABCB6 blocker 1
CC(C)=N/N=C(/c1ccc([N+](=O)[O-])cc1)C12CN3CN(CN(C3)C1)C2	i	i	i	nt
CCCCCC(O)(c1ccccc1)C(CN1CCOCC1)c1ccccc1 (stereo not given)	i	i	72	i
O=C(c1ccc(Cl)c(S(=O)(=O)NCc2ccco2)c1)N1CCN(c2ccccc2F)CC1	nt	i	i	nt
CC(=O)Nc1ccccc1OCC(=O)NC(C)c1ccccc1 (stereo not given)	i	i	i	nt
COc1ccc(NC(=O)Cc2ccc(Cl)cc2)cc1NC(=O)c1ccco1	nt	i	60.0	i
C[C@H](CO)N1C[C@H](C)[C@@H](CN(C)C(=O)Nc2ccc(F)cc2)Oc2ccc(NS(=O)(=O)c3ccc(F)cc3)cc2C1=O	i	nt	nt	nt
Cc1ccc(F)c(S(=O)(=O)NC(=O)C2(C)CCN2C(=O)C2(c3ccc(Cl)cc3)CC2)c1 (stereo not given)	i	i	i	i
CCCNC(=O)N1CCC2(CC1)CN(C(=O)CC)[C@H](CO)c1c2c2ccc(OC)cc2n1C	i	nt	nt	nt
CC(C)CC(C(=O)NCC1CCCO1)N(C(=O)Cn1nnc(-c2ccc(F)cc2)n1)c1cccc(C(F)(F)F)c1 (stereo not given)	nt	i	i	nt
COC(=O)c1ccc(N2Cc3ccccc3/C2=N\C(=O)Nc2ccccc2)cc1	i	i	i	nt
CC(C)(C)CN1CCC(Oc2cccc(C(=O)N3CCNC(=O)C3(C)C)c2)CC1	i	i	14	i
O=C(COc1cccc(C(F)(F)F)c1)Nc1ccc(S(=O)(=O)N2CCCC2)cc1	nt	i	60.0	i
CO[C@H]1CN(C)C(=O)c2cc(NC(=O)c3ccc(F)cc3)ccc2OC[C@H](C)N(C(=O)CN(C)C)C[C@H]1C	i	nt	nt	nt
CN1CCN(NC(=O)c2cc(-c3ccc(Cl)s3)nc3ccccc23)CC1	i	i	72	i
CCN1C(=O)c2ccccc2S(=O)(=O)c2ccc(C(=O)NCCCN(CC(C)C)CC(C)C)cc21	i	i	66.0	i
COC(=O)c1ccc(NC(=O)COc2ccc(S(=O)(=O)N3CCCCC3)cc2)cc1	nt	i	70.0	i
CCOC(=O)N1CCN(C(=O)c2cnn3c(C)c(Cc4ccc(C)cc4)c(C)nc23)CC1	nt	i	i	i
Cc1cnc(NC(=O)c2sc(Nc3ccccc3)nc2N)o1	i	i	19	i
O=C(CC1SCCNC1=O)Nc1ccc(F)c(Cl)c1 (stereo not given)	i	i	i	nt
C[C@H](CO)N1C[C@H](C)[C@H](CN(C)S(=O)(=O)c2cccs2)Oc2c(NS(=O)(=O)c3ccccc3)cccc2C1=O	i	nt	nt	nt
COc1ccc(CN2CCN(C(=O)CCC(=O)Nc3nnc(C(F)(F)F)s3)CC2)cc1F	i	i	i	nt
Cc1ccccc1-c1ccc([C@@H]2[C@H](CO)N3C(=O)CN(C(=O)c4cccnc4)C[C@@H]23)cc1	i	nt	nt	nt
O=C1C=C(c2ccc(OC(F)(F)F)cc2)C[C@@H](c2ccc(Cl)cc2)C1	i	i	74.0	i
CCCCOCCCN1CC(=O)N2C(C)c3[nH]c4ccccc4c3C[C@H]2C1=O (stereo not given in full)	i	i	i	nt
CCCc1ccc(OCCNC(C)=O)cc1	nt	i	68.0	i
SMILES	Xi reactivation	Myeloid diff 2	ABCB6 inh MLPCN	ABCB6 blocker 1
COc1ccc(NC(=O)N(C)C[C@@H]2OCCCC[C@H](C)Oc3ccc(NS(=O)(=O)c4c(C)noc4C)cc3C(=O)N([C@H](C)CO)C[C@@H]2C)cc1	i	nt	nt	nt
COc1ccc(NC(=O)N(C)C[C@@H]2OCc3ccccc3-c3ccccc3C(=O)N([C@@H](C)CO)C[C@H]2C)cc1	i	nt	nt	nt
CCN(CC)c1ccc2cc(C(=O)NCc3ccc(F)cc3)c(=N)oc2c1	i	i	i	nt
O=C1C(C=Nc2ccccc2)=C(O)c2ccccc21	nt	i	71.0	i
O=C(NCC1CC1)[C@@H]1[C@@H](CO)[C@@H]2Cn3c(ccc(C4=CCCCC4)c3=O)[C@@H]2N1Cc1ccccc1F	i	nt	nt	nt
O=C(Nc1ccc(F)cc1)c1nc(S(=O)(=O)Cc2ccccc2)ncc1Cl	i	?	46	i
COc1ccc(CCC(=O)Nc2ccc(S(=O)(=O)Nc3ncccn3)cc2)cc1	i	i	i	nt
CC1(C(=O)NS(=O)(=O)c2ccccc2)CCN1C(=O)C1(c2ccc(Cl)cc2)CC1 (stereo not given)	i	i	71.0	i
CN(C)c1ccc2c(c1)Sc1cc(N(C)C)ccc1N2C(=O)c1ccccc1	i	i	73.0	i
Cc1nnc(-c2cccc(Br)c2)c2cn(-c3cccc(Br)c3)nc12	nt	i	i	nt
CN(C)S(=O)(=O)c1cccc(NC(=O)COC(=O)CCSc2ccc(Cl)cc2)c1	nt	i	71.0	i

Screening data from PubChem BioAssay.
